Rows were chosen to be rich in hits. Some 3% of all compounds tested hit in one or more screens of this group.
UBC13 inh – blocks human UBC13 polyubiquitin chain formation. TR-FRET. P61088. inhibition, % at 20 µM. 0.47% of 330,000 active; in the data active = inhibition above about 45%, passing the limit was not always enough
SENP8 block-1 – SENP8 protease inhibition; Q96LD8; purified SENP8, Z-RLRGG-aminoluciferin cleavage, luminescence; inhibition, % at 10 µM; 1.2% of 330,000 active; AID 2540; in the data active = inhibition above about 50%
Apaf-1 inh – human Apaf-1 inhibition | O14727 | reconstituted apoptosome caspase-3 activity, DEVD-Rh110 fluorescence | inhibition, % at 20 µM | 0.71% of 330,000 active | AID 489030; active = inhibition of at least 40% at 20 µM
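System: reconstituted apoptosome with Apaf-1, cytochrome c, caspase-9, procaspase-3, dATP; Signal: Rh110 fluorescence intensity; Schedule: 30 min compound preincubation, 50 min activation, room temperature; Reagent: cytochrome c trigger plus (Z-DEVD)2-Rh110 caspase-3 substrate.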
SENP8 block-2 – inhibitors of human SENP8 protease; inhibition, % at 20 µM; Q96LD8; 0.64% of 360,000 active; AID 602440; recombinant SENP8, Nedd8 substrate fluorescence; in the data active = inhibition mostly above about 40%, no sharp cut-off; inactive = mostly below about 27%
SENP6 block – inhibitors of human SENP6 protease. Q9GZR1. Recombinant SENP6 catalytic domain, aminoluciferin luminescence. inhibition, % at 10 µM. 1.8% of 330,000 active. AID 2599;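 active = inhibition above about 50% at the single tested dose, limit read from the data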
SENP7 inh – SENP7 protease inhibition | recombinant SENP7, Z-RLRGG-aminoluciferin luminescence, 40 min | inhibition, % at 5 µM | 1.5% of 330,000 active;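 active = inhibition above about 50% at the single test dose, limit read from the data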
Casp3 UBC13 ctr – counter-screen for UBC13 inhibitors: human caspase-3 inhibition. shares compounds with UBC13 inh. Recombinant caspase-3, Caspase-Glo 3/7 luminescence, 60 min. inhibition, % at 20 µM. 4% of 1,400 active;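 active = mean inhibition across replicates above about 26%, limit read from the data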
UBC13 confirm – confirmation of human UBC13 polyubiquitin inhibitors; inhibition, % at 10 µM; UBC13 polyubiquitination, TR-FRET, biochemical; shares compounds with UBC13 inh; 68% of 1,400 active; in the data active = inhibition above about 45%
Apaf-1 inh conf2 – confirmation of Apaf-1 inhibitors; shares compounds with Apaf-1 inh; inhibition, % at 20 µM; 25% of 1,800 active; AID 504614; reconstituted apoptosome, caspase-3 DEVD-Rh110 fluorescence;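 active = mean inhibition of at least 40% at 20 µM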
Rh110 interf inh – counter-screen for Apaf-1 inhibitors: fluorescence interference | shares compounds with Apaf-1 inh | Rh110 fluorescence interference, quenched caspase reaction | activation (fluorescence interference), % at 20 µM | 1,800 tested, under 10 active | AID 504615;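 active = signal rise of 40% or more at 20 µM, treated as a fluorescence artifact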
Fluor interf inh – shows fluorescence interference in the Apaf-1 inhibitor assay format; shares compounds with Apaf-1 inh; fluorescence interference counterscreen, Apaf-1 assay format; IC50, µM; 460 tested, under 10 active; call rule not given here
Numbers stand for hits; n = inactive; x = not tested or not shown.

SMILES | UBC13 inh | SENP8 block-1 | Apaf-1 inh | SENP8 block-2 | SENP6 block | SENP7 inh | Casp3 UBC13 ctr | UBC13 confirm | Apaf-1 inh conf2 | Rh110 interf inh | others
Cc1nc2sccn2c(=O)c1CCN1CCC(=C(c2ccc(F)cc2)c2ccc(F)cc2)CC1 | 45.3 | n | 42.3 | n | n | n | n | n | n | n
c1ccc(-c2noc(-c3ccccc3-c3ccccc3)n2)cc1 | n | n | n | n | n | n | x | x | x | x
COc1ccc(-c2nc3ccc([N+](=O)[O-])cc3[nH]2)cc1 | x | x | x | n | x | x | x | x | x | x
COc1cc2nc(Nc3ccc(C)c(Cl)c3)nc(N)c2cc1OC | 110.8 | n | 45.1 | n | n | n | 25.1 | 120.7 | n | n
COc1ccc(OC)c(NC(=O)c2ccccc2N(C)S(=O)(=O)c2ccc(C)cc2)c1 | n | n | n | n | n | n | x | x | x | x
CCCCCc1ccc(-c2ccc(/C=C/C(N)=O)cc2)nc1 | n | n | n | n | n | n | x | x | x | x
Cc1cc(C)c2sc(N(CCCN(C)C)C(=O)c3ccc(S(=O)(=O)N(C)C4CCCCC4)cc3)nc2c1 | 57.5 | n | 40.1 | n | n | n | n | 97.1 | n | n
CCCCCCCCCCOC(=O)Cn1c(COc2ccc(OC)cc2)[n+](C)c2ccccc21 | 62.8 | n | 72.4 | n | n | n | n | 80.9 | 68.2 | n | Fluor interf inh=n
COc1ccc(C(=O)Nc2ccc(O)c3ccccc23)cc1 | n | n | n | n | n | n | x | x | x | x
NCCCn1c(C(=O)c2cc(Cl)c(N)c(Cl)c2)c2ccc([N+](=O)[O-])cc2[n+]1[O-] | n | n | n | n | n | n | x | x | x | x
CCCCCCCCCCOC(=O)Cn1c(COc2ccccc2C)[n+](C)c2ccccc21 | 45.2 | n | 80.8 | n | n | n | n | n | 83.0 | n | Fluor interf inh=n
CCN1CCN(Cc2ccc(NC(=O)c3cc(NC(=O)c4cncc(-c5cccs5)c4)cc(OC)c3)cc2C(F)(F)F)CC1 | 102.2 | n | 67.9 | n | n | n | n | 90.7 | n | n
O=C(/C=C/c1ccccc1Cl)Nc1ccc(-c2nnc3n2CCCCC3)cc1 | n | n | n | n | n | n | x | x | x | x
CCN1CCN(Cc2ccc(NC(=O)c3cc(NC(=O)c4cc(-c5ccc(OC)cc5)n[nH]4)cc(OC)c3)cc2C(F)(F)F)CC1 | 60.9 | n | 56.3 | n | n | n | n | n | n | n
c1ccc(-c2ccc3cnccc3n2)cc1 | x | x | x | n | x | x | x | x | x | x
Cn1c(CNc2ccccc2O)nc2ccccc21 | n | n | n | n | n | n | x | x | x | x
Nc1nonc1-n1nnc(C(=O)N/N=C/c2ccc(O)cc2)c1CN1CCCCCC1 | n | n | n | n | n | n | x | x | x | x
C[C@]12CC(O)C3C(CCC4=CC(=O)CC[C@@]43C)C1CCC2c1csc(-c2ccccc2)n1 (some centres undefined) | n | n | n | n | n | n | x | x | x | x
CN(C)CCCN(C(=O)c1ccc(S(=O)(=O)N2CCCC2)cc1)c1nc2ccc(Br)cc2s1 | 70.5 | n | 53.3 | n | n | n | n | 97.4 | n | n
C#CCOCCOCCOCCNc1nc(N2CCN(C(=O)[C@H](CCCN=C(N)N)n3cc(C(N)[C@@H](C)CC)nn3)CC2)nc(N2CCN(C(=O)[C@H](CCCCN)n3cc([C@@H](N)[C@H](C)CC)nn3)CC2)n1 (some centres undefined) | 94.8 | n | 49.9 | n | n | n | n | 88.4 | n | n
CCCCCCCCCCOC(=O)Cn1c(COc2cccc(C)c2)[n+](C)c2ccccc21 | 51.5 | n | 79.4 | n | n | n | n | 67.8 | 77.3 | n | Fluor interf inh=n
COc1ccc(-c2nc(CS(=O)CC(=O)NC3CCC(C)CC3)c(C)o2)cc1OC (centres undefined) | n | n | n | n | n | n | x | x | x | x
CCOC(=O)C1CNc2cc(S(=O)(=O)CC)ccc2O1 (centres undefined) | n | n | n | n | n | n | x | x | x | x
CCN(Cc1ccccc1)S(=O)(=O)c1ccc(C(=O)N(CCCN(C)C)c2nc3cc4c(cc3s2)OCCO4)cc1 | 95.5 | n | 41.3 | n | n | n | n | 114.2 | n | n
CC(C)(C)c1cc(C(=O)N/N=C/c2ccncc2)n[nH]1 | n | n | n | n | n | n | x | x | x | x
SMILES | UBC13 inh | SENP8 block-1 | Apaf-1 inh | SENP8 block-2 | SENP6 block | SENP7 inh | Casp3 UBC13 ctr | UBC13 confirm | Apaf-1 inh conf2 | Rh110 interf inh | others
CCN(CC)CCCNc1ccc(-c2nnc(-c3ccc(OCC(C)C)cc3)o2)cn1 | 46.8 | n | 41.4 | n | n | n | n | 77.5 | n | n
CCOc1cccc2sc(N(CCCN(C)C)C(=O)c3ccc(S(=O)(=O)N4CCc5ccccc5C4)cc3)nc12 | 90.8 | n | 61.7 | n | n | n | n | 110.5 | n | n
Cc1ccc2c(c1)N(C(=O)CCC(=O)NCCCN1CCC(Cc3ccccc3)CC1)CCO2 | 62 | n | n | n | n | n | n | 56 | x | x
NCCCC[C@@H](C(=O)N1CCNCC1)n1cc(CN)nn1 | 60 | n | n | n | n | n | n | 47 | x | x
CC1CN(c2ccc(NS(=O)(=O)c3ccccc3)cc2C(=O)O)CC(C)O1 (centres undefined) | n | n | n | n | n | n | x | x | x | x
CCOC(=O)C(=O)N1CCC(C(=O)OCC)CC1 | n | n | n | n | n | n | x | x | x | x
C#CCOCCOCCOCCNc1nc(N2CCN(C(=O)[C@H](CCCCN)n3cc([C@@H](N)[C@H](C)CC)nn3)CC2)nc(N2CCN(C(=O)[C@H](CCC(=O)O)n3cc([C@@H](N)CCCCN)nn3)CC2)n1 | 101.4 | n | 47.4 | n | n | n | n | 109.3 | n | n
CCCCCCCCCCOC(=O)Cn1c(COc2ccc(Cl)cc2)[n+](C)c2ccccc21 | 99.8 | n | 84.5 | n | n | n | n | 89.3 | 90.4 | n | Fluor interf inh=n
O=c1c2ccccc2c(C=NCCCN2CCOCC2)c(O)n1Cc1ccccc1 | n | n | n | n | n | n | x | x | x | x

Screening results deposited in PubChem BioAssay by Sanford-Burnham Center for Chemical Genomics.
